Sampled rows, rich in hits. Any-hit rate of the full collection: about 3.1%.
KCNK3 block = human KCNK3 channel inhibition, primary screen; O14649; CHO-KCNK3 thallium flux, FluxOR fluorescence; hits give low values; B-score at 10 µM; 340,000 tested, 0.84% active; AID 602410;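 active means B-score under library mean minus 4 SD, starting fluorescence ratio at most library mean plus 5 SD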;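 further: more negative B-score means stronger inhibition of thallium flux through KCNK3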
hERG rescue = hERG (human) protection from proarrhythmic block. Q12809. CHO-hERG, FluxOR thallium flux, dofetilide IC70 present. activation (rescue from dofetilide block), less the hit threshold, % at 10 µM. 310,000 tested, 0.51% active. AID 1511;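 active means activation above the mean of controls blocked by dofetilide plus 5 SD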;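 further: thallium influx through hERG after potassium depolarization seen as dye fluorescence rise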
KCNQ1 block = inhibitors of human KCNQ1 potassium channel | P51787 | CHO-K1 KCNQ1, FluxOR thallium flux fluorescence; hits give high values | B-score at 10 µM | 310,000 tested, 1.3% active | AID 2642;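 active means compounds whose thallium flux B-score, printed positive for inhibition, exceeds three library SD while starting fluorescence stays within three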;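 further: channel opened by potassium depolarization with thallium stimulus after 20 min compound exposure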
Target sequence (P51787 whole entry, looked up): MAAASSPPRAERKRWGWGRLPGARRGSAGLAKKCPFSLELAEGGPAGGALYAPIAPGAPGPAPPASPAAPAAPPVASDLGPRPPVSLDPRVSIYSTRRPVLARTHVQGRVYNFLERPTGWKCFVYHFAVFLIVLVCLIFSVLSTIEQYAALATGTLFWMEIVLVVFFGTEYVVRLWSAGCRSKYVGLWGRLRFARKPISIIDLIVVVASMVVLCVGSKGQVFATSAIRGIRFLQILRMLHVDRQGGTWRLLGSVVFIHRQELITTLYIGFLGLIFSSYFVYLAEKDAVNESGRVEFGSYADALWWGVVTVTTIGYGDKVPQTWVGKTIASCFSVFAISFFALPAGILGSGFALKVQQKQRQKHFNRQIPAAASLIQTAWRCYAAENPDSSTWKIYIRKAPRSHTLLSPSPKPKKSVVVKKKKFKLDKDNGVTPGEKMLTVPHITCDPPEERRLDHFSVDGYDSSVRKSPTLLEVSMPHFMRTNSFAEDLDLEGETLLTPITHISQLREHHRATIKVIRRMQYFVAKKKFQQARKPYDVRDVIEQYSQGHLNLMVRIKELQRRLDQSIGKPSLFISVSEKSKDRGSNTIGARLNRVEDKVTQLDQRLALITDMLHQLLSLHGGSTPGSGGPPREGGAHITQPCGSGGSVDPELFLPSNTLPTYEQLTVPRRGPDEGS
KCNQ1 act = human KCNQ1 channel potentiation or activation. CHO-K1 KCNQ1, thallium flux FluxOR fluorescence; hits give high values. 310,000 tested, 0.35% active. AID 2648. B-score at 10 µM;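 active means fluorescence ratio B-score, a plate-corrected score, at least three library SD, with initial intensity B-score within 5 SD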
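Material: CHO-K1 cells stably expressing KCNQ1. Medium: assay buffer for compound exposure, DMSO matched across wells. Reagent: K+/Tl+ depolarizing stimulus. Compound dosing: single-concentration screen. Times: 37 °C overnight plating, 90-min dark dye load, 20-min compound pretreatment. Technique: FluxOR Tl+ flux fluorescence.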
KCNK9 inh = human KCNK9 channel inhibition; Q9NPC2; HEK293 KCNK9, FluxOR thallium flux fluorescence; hits give low values; B-score at 10 µM; 310,000 tested, 1.2% active; AID 488922;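 active means ratio B-score over 3 SD below the library mean, with starting fluorescence within 5 SD of its mean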;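 further: negative B-score means less thallium flux so channel inhibition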
KCNK3 inh conf = human KCNK3 channel inhibition, confirmation assay | CHO-KCNK3 thallium flux, FluxOR fluorescence; 0% buffer, 100% carvedilol maximal block | shares compounds with KCNK3 block | 2,400 tested, 99% active | ratio percent of control, % at 10 µM;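 active means ratio percent of control, averaged over triplicates, above buffer control mean plus 5 SD, cut at about 64% in these data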;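 further: ratio is the fluorescence rise from min to max over baseline after thallium stimulus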
KCNK3 noninduced = counter-screen for KCNK3 inhibitors: effect in non-induced cells; shares compounds with KCNK3 block; AID 651747; non-induced KCNK3 parental cells, FluxOR thallium flux; hits give low values; thallium flux ratio (lower = more inhibition) at 10 µM; 2,400 tested, 40% active;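 active means thallium flux ratio, averaged over three wells, more than 5 SD below the buffer control mean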;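 further: host cells are CHO cells without KCNK3 induction; ratio is peak minus trough fluorescence over baseline then normalized to buffer controls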
Numbers without * were called inactive; i = inactive; x = no result shown.

SMILES | KCNK3 block | hERG rescue | KCNQ1 block | KCNQ1 act | KCNK9 inh | KCNK3 inh conf | KCNK3 noninduced
CCOC(=O)C1=C(C)NC2=C(C(=O)c3ccccc32)C1c1cccc2ccccc12 (centres undefined) | -11* | -4 | i | i | i | 113* | 0.15*
CC(=O)C1=NN(c2ccc(Cl)cc2)C(c2ccc3c(c2)OCO3)N(C(C)=O)N1C (centres undefined) | -8.8* | -7 | i | i | i | 95* | 0.15*
COc1ccc(C)cc1N(CC(=O)NCCN1CCOCC1)S(=O)(=O)c1ccccc1 | i | -10 | i | i | i | x | x
O=C(CCc1ccccc1Cl)Nc1cc(S(=O)(=O)N2CCOCC2)ccc1N1CCCC1 | i | x | x | x | x | x | x
COc1ccc(/C=N/NC(=O)Cc2csc(Nc3cccc(C(F)(F)F)c3)n2)cc1C | -11* | -8 | i | i | i | 98* | i
Cc1cc(Cl)ccc1OCCCC(=O)NNC(=O)c1ccccc1O | i | -21 | i | i | i | x | x
CCOC(=O)/C(=C\c1ccccc1)C(=O)c1cc(C(C)=O)c(Nc2ccccc2)s1 | i | -14 | i | i | i | x | x
O=c1c2ccccc2nc(/C=C/c2ccccc2)n1CCCO | i | -7 | i | i | i | x | x
O=C1N(Cc2cccc(Cl)c2)C[C@@H]2C[C@@H](c3ccco3)N3CCC[C@@]123 | -9.2* | -8 | i | i | i | 88* | i
CCc1ccc(-c2cc(C)no2)cc1S(=O)(=O)N1CCN(c2ccccc2F)CC1 | -8.8* | -13 | i | i | i | 81* | i
COc1ccc(S(=O)(=O)N2CCN(Cc3ccc4c(c3)OCO4)CC2)cc1 | i | -6 | i | i | i | x | x
Cn1c(SCc2ccc(Br)cc2)nc2ccccc2c1=O | -9.5* | -3 | i | i | i | 123* | 0.13*
O=C(NCCC(c1ccccc1)c1ccccc1)c1ccc(Br)o1 | -9.7* | -10 | i | i | i | 114* | i
N#CCC(CNc1ncc(C(F)(F)F)cc1Cl)OC(=O)c1ccc(Cl)cc1Cl (centres undefined) | -9.5* | -12 | i | i | i | 102* | 0.16*
Cc1ccc(OCn2c(=O)sc3ccccc32)cc1 | -11* | -9 | i | i | i | 112* | i
CCOC(=O)c1sc(NC(=O)C(CC)OC(=O)C(CC(C)C)NC(=O)c2ccccc2)nc1C (centres undefined) | -11* | -11 | i | i | i | 108* | i
Cc1ccc(NC(=S)N(Cc2ccco2)C(C)c2cccs2)c(Cl)c1 (centres undefined) | -11* | -13 | i | i | i | 101* | i
O=C(Nc1ccc(Cl)cc1)N1CCC(c2nc(-c3ccccc3Cl)no2)CC1 | -8.7* | -3 | i | i | i | 108* | 0.14*
CCC(C)c1ccc(NC(=O)Nc2cccnc2)cc1 (centres undefined) | -9.7* | -16 | i | i | i | 119* | 0.15*
COc1ccc(NC2c3ccccc3C(=O)N2c2cccnc2)cc1Cl (centres undefined) | -10* | -14 | i | i | i | 117* | i
N#Cc1sc2nc(-c3cccs3)cc(-c3ccc(Cl)cc3)c2c1N | -14* | -11 | i | i | -7* | 132* | i
CN(C)c1ccc(N2C(=NC(=O)CC3CCCCC3)SC3CS(=O)(=O)CC32)cc1 (centres undefined) | i | -12 | i | i | i | x | x
CCOc1cc(/C=C2\COc3ccccc3C2=O)cc(Br)c1OCC(=O)N(C)C | i | -12 | i | i | i | x | x
CCOC(=O)Nc1sc2c(c1C(N)=O)CCC(C)C2 (centres undefined) | i | -21 | i | i | i | x | x
Cc1cc(NC(=O)c2cc(-c3ccccn3)nc3ccc(Br)cc23)no1 | i | -8 | i | i | i | x | x
SMILES | KCNK3 block | hERG rescue | KCNQ1 block | KCNQ1 act | KCNK9 inh | KCNK3 inh conf | KCNK3 noninduced
O=C1c2ccccc2C(Nc2ccc(F)c(Cl)c2)N1Cc1ccco1 (centres undefined) | -8.7* | -13 | i | i | i | 98* | i
CN(C)c1nc2c(c(=O)n(C)c(=O)n2C)n1Cc1ccccc1 | i | -12 | i | i | i | x | x
CCOc1ccc(NC(=O)CC2CC(C)(C)OC2=O)cc1 (centres undefined) | i | -4 | i | i | i | x | x
Cn1c(SCC#N)nc2ccccc2c1=O | i | -11 | i | i | i | x | x
Cc1noc(C)c1COc1cccc(C(=O)OCCOc2ccc(F)cc2)c1 | -14* | -8 | i | i | i | 116* | i
CC(C)(C)n1nnnc1C(c1cccc(C#N)c1)N1CCCCCC1 (centres undefined) | i | -10 | i | i | i | x | x
Clc1ccc(CNC2CCCC2)c(Cl)c1 | i | -5 | i | i | i | x | x
C=CCn1c(C)cc(C(=O)CSc2nnc3n(CCC)c(=O)c4ccccc4n23)c1C | i | x | x | x | x | x | x
Cc1ccccc1NC(=O)CN1C(=O)S/C(=C\c2cccn2-c2cccc(C(=O)O)c2)C1=O | i | 0 | i | i | i | x | x
COc1cccc(CN(C)Cc2cc(=O)oc3c(C)c(C)ccc23)c1 | -11* | -10 | i | i | i | 125* | 0.14*
CC(C)CN(C(=O)COC(=O)c1ccc2c(c1)OCO2)c1c(N)n(Cc2ccccc2)c(=O)[nH]c1=O | i | -5 | i | i | i | x | x
OCC1=C[C@@H](O)[C@@H]2C=CO[C@@H](O[C@@H]3O[C@H](CO)[C@@H](O)[C@H](O)[C@H]3O)[C@H]12 | i | x | x | x | x | x | x
CC(Sc1nncn1C)C(=O)Nc1ccc2ccccc2c1 (centres undefined) | i | x | x | x | x | x | x
COc1ccc(C(=O)OCCOc2ccccc2C(C)=O)c(O)c1 | -9.8* | -9 | i | i | i | 119* | 0.14*
COc1ccc(Cl)cc1C(=O)NCC(=O)OCc1ccccc1 | i | -16 | i | i | i | x | x
Cn1c(CSc2ccccc2)c(C#N)c2ccccc21 | -11* | -2 | i | i | i | 105* | 0.16*
COC(=O)c1cc(NC2c3ccccc3C(=O)N2c2cccnc2)cc(C(=O)OC)c1 (centres undefined) | -9* | -16 | i | i | i | 119* | 0.15*
COc1ccc(C2Nc3ccccc3C(=O)N2c2ccc(C)cc2)cc1Cn1cc([N+](=O)[O-])cn1 (centres undefined) | -8.8* | -15 | i | i | i | 105* | i
C#CCOc1ccc(C2C(C#N)=C(N)Oc3cc(O)ccc32)cc1 (centres undefined) | -9.5* | -3 | i | i | i | 95* | i
OCC1(CCCc2ccccc2)CCN(C2CCSCC2)CC1 | i | -12 | i | i | i | x | x
COc1ccc2oc(C(=O)OCC(=O)N(Cc3ccccc3)C(C)(C)C)c(C)c2c1 | i | -18 | i | i | i | x | x

Source: PubChem BioAssay
